Assay results reported in ChEMBL document CHEMBL3769399, “Synthesis and cytotoxic activities of some pyrazoline derivatives bearing phenyl pyridazine core as new apoptosis inducers” (Eur J Med Chem, 2016).
pIC50: −log10 of the molar value.

How the values were obtained:
[1] = Antiproliferative activity against human Caco2 cells assessed as cell viability after 24 hrs by MTT assay; format: functional, cell-based; conditions: Caco-2, 24 h
Outline: (§1)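 CaCo-2 kept in RPMI with 10% fetal calf serum and antibiotics at 37 °C, 5% CO2. Cells were seeded at 10^3 per well overnight, then treated 24 h at 0, 5, 10, 50 and 100, diluted from a stock containing 1% DMSO. Viability came from WST-1 read at 450 nm, blank-subtracted and normalised to untreated cells.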

HepG2 [2] = test: Antiproliferative activity against human HepG2 cells assessed as cell viability after 24 hrs by MTT assay; format: functional, cell-based; conditions: HepG2, 24 h
Outline: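 HepG2 grown as monolayer in DMEM plus 10% fetal calf serum and penicillin/streptomycin at 37 °C, 5% CO2. Plated overnight at 10^3 cells/well and exposed 24 h to five levels (0–100) diluted in complete medium from a 1% DMSO stock. WST-1 absorbance at 450 nm gave blank-corrected % viability versus untreated control, from which IC50 was derived.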

MCF7 [3] = test: Antiproliferative activity against human MCF7 cells assessed as cell viability after 24 hrs by MTT assay; format: functional, cell-based; conditions: MCF7, 24 h
Outline: (§2)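 Monolayers in DMEM (A549) or RPMI (MCF-7) with 10% fetal calf serum, penicillin and streptomycin at 37 °C and 5% CO2. Seeded overnight at 10^3 cells/well, then dosed at 0–100 from a serum-free stock in 1% DMSO diluted in complete medium. After 24 h, viability was read by WST-1 premix at 450 nm and blank-corrected against untreated cells. IC50 given as mean with standard error.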

A549 [4] = test: Antiproliferative activity against human A549 cells assessed as cell viability after 24 hrs by MTT assay; format: functional, cell-based; conditions: A549, 24 h; outline: as §2
[5] = Cytotoxicity against HEK293 cells assessed as cell viability at 10 uM after 24 hrs by MTT assay; format: cell-based; conditions: human, read-out: Activity
Outline: (§3)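 Human embryonic kidney 293 cells, as normal-cell counterpart, treated at four levels (10, 100, 200, 300). Percentage of viable cells reported with SE at each level, and IC50 estimated.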

[6] = Cytotoxicity against HEK293 cells assessed as cell viability at 200 uM after 24 hrs by MTT assay; format: cell-based; conditions: human, read-out: Activity; outline: as §3
[7] = Cytotoxicity against HEK293 cells assessed as cell viability at 100 uM after 24 hrs by MTT assay; format: cell-based; conditions: human, read-out: Activity; outline: as §3
MCF7 [8] = test: Induction of necrosis in human MCF7 cells at 10 uM by annexin V-FITC/ethidium homodimer III staining-based flow cytometry relative to control; format: functional
Outline: (§4)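 Treated cells at 2–3×10^5/mL were resuspended in 1X binding buffer and stained with FITC-Annexin V (apoptosis) plus Ethidium Homodimer III (necrosis) for 15 min at room temperature in the dark. Buffer was added and FACS was read within 1 h. Percent induction is the compound's apoptotic or necrotic fraction minus that of untreated negative control.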

MCF7 [9] = test: Induction of apoptosis in human MCF7 cells at 10 uM by annexin V-FITC/ethidium homodimer III staining-based flow cytometry relative to control; format: functional; outline: as §4
[10] = Cytotoxicity against HEK293 cells assessed as cell viability at 300 uM after 24 hrs by MTT assay; format: cell-based; conditions: human, read-out: Activity; outline: as §3
HEK293 = test: Cytotoxicity against HEK293 cells assessed as cell viability after 24 hrs by MTT assay; format: cell-based; conditions: Homo sapiens, HEK293, 24 h; outline: as §3
HepG2 [11] = test: Induction of apoptosis in human HepG2 cells at 10 uM by annexin V-FITC/ethidium homodimer III staining-based flow cytometry relative to control; format: functional; outline: as §4
HepG2 [12] = test: Induction of necrosis in human HepG2 cells at 10 uM by annexin V-FITC/ethidium homodimer III staining-based flow cytometry relative to control; format: functional; outline: as §4
[13] = Antiproliferative activity against human Caco2 cells assessed as cell viability at 10 uM after 24 hrs by MTT assay; format: functional; conditions: Caco-2, 24 h, read-out: Activity; outline: as §1
A549 [14] = test: Induction of necrosis in human A549 cells at 10 uM by annexin V-FITC/ethidium homodimer III staining-based flow cytometry relative to control; format: functional; outline: as §4
A549 [15] = test: Induction of apoptosis in human A549 cells at 10 uM by annexin V-FITC/ethidium homodimer III staining-based flow cytometry relative to control; format: functional; outline: as §4
Caco-2 [16] = test: Induction of necrosis in human Caco2 cells at 10 uM by annexin V-FITC/ethidium homodimer III staining-based flow cytometry relative to control; format: functional; outline: as §4
MCF7 [17] = test: Induction of apoptosis in human MCF7 cells assessed as increase in caspase 3 activation at IC50 using Ac-Asp-Glu-Val-Asp-pNA as substrate after 24 hrs by colorimetric assay relative to control; format: functional
Outline: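 MCF-7 cells were grown in RPMI with 10% fetal calf serum, penicillin and streptomycin at 37 °C under 5% CO2, then seeded at 5 × 10^5 cells/well and treated for 24 h. After the medium was removed, cells were lysed with lysis buffer and shaken for 10 min. Lysate was added to caspase-3 reaction buffer containing diluted substrate. The increase in A405 was read over 30 min and expressed relative to untreated controls.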

Caco-2 [18] = test: Induction of apoptosis in human Caco2 cells at 10 uM by annexin V-FITC/ethidium homodimer III staining-based flow cytometry relative to control; format: functional; outline: as §4

Structure (SMILES) | pIC50 (HepG2 [2]) | pIC50 (MCF7 [3]) | pIC50 (A549 [4]) | pIC50 [1] | viability at 24 h, 10 µM [5] | viability at 24 h, 200 µM [6] | viability at 24 h, 100 µM [7] | Activity (MCF7 [8]) | Activity (MCF7 [9]) | viability at 24 h, 300 µM [10] | pIC50 (HEK293) | Activity (HepG2 [11]) | Activity (HepG2 [12]) | viability at 10 µM [13] | Activity (A549 [14]) | Activity (A549 [15]) | Activity (Caco-2 [16]) | fold change (FC) (MCF7 [17]) | Activity (Caco-2 [18])
COc1ccc(C2CC(c3ccc(Cl)cc3)=NN2c2ccc(-c3ccccc3)nn2)c(OC)c1 (stereo not drawn) | < 4.00 | < 4.00 | < 4.00 | < 4.00 | – | – | – | – | – | – | – | – | – | – | – | – | – | – | –
COc1cc(C2CC(c3ccc(Cl)cc3)=NN2c2ccc(-c3ccccc3)nn2)cc(OC)c1OC (stereo not drawn) | < 4.00 | 4.00 | 4.08 | < 4.00 | – | – | – | – | – | – | – | – | – | – | – | – | – | – | –
Clc1ccc(C2=NN(c3ccc(-c4ccccc4)nn3)C(c3ccc(Cl)cc3)C2)cc1 (stereo not drawn) | 5.00 | 5.06 | < 4.00 | < 4.00 | 85.6% | 79.8% | 81.7% | 0.1% | 39% | 76.4% | < 3.52 | – | – | – | – | – | – | – | –
COc1cc(C2CC(c3ccccc3)=NN2c2ccc(-c3ccccc3)nn2)cc(OC)c1OC (stereo not drawn) | 4.00 | 4.15 | 4.08 | < 4.00 | – | – | – | – | – | – | – | – | – | – | – | – | – | – | –
COc1ccc(C2=NN(c3ccc(-c4ccccc4)nn3)C(c3cc(OC)c(OC)c(OC)c3)C2)cc1 (stereo not drawn) | < 4.00 | 4.00 | < 4.00 | < 4.00 | – | – | – | – | – | – | – | – | – | – | – | – | – | – | –
COc1ccc(C2=NN(c3ccc(-c4ccccc4)nn3)C(c3ccc(OC)cc3)C2)cc1 (stereo not drawn) | < 4.00 | 4.00 | < 4.00 | < 4.00 | – | – | – | – | – | – | – | – | – | – | – | – | – | – | –
COc1ccc(C2=NN(c3ccc(-c4ccccc4)nn3)C(c3ccc(OC)cc3OC)C2)cc1 (stereo not drawn) | < 4.00 | 4.00 | 4.00 | < 4.00 | – | – | – | – | – | – | – | – | – | – | – | – | – | – | –
FC(F)(F)c1ccc(C2CC(c3ccc(Cl)cc3)=NN2c2ccc(-c3ccccc3)nn2)cc1 (stereo not drawn) | 5.08 | 5.78 | < 4.00 | 5.00 | 92.7% | 84.6% | 87.7% | 1.26% | 27.2% | 79.1% | < 3.52 | 24.8% | 4.97% | 50% | – | – | 1.87% | 5 | 13.4%
COc1ccc(C2CC(c3ccccc3)=NN2c2ccc(-c3ccccc3)nn2)c(OC)c1 (stereo not drawn) | 4.00 | < 4.00 | 5.02 | < 4.00 | 85.2% | 81.1% | 82.9% | – | – | 74.2% | < 3.52 | – | – | – | 1.04% | 27% | – | – | –
COc1ccc(C2CC(c3ccc(Cl)cc3)=NN2c2ccc(-c3ccccc3)nn2)cc1 (stereo not drawn) | < 4.00 | 4.00 | 4.00 | < 4.00 | – | – | – | – | – | – | – | – | – | – | – | – | – | – | –
COc1ccc(C2=NN(c3ccc(-c4ccccc4)nn3)C(c3ccc(Cl)cc3)C2)cc1 (stereo not drawn) | < 4.00 | 4.24 | 4.00 | < 4.00 | – | – | – | – | – | – | – | – | – | – | – | – | – | – | –
COc1ccc(C2=NN(c3ccc(-c4ccccc4)nn3)C(c3ccc(C(F)(F)F)cc3)C2)cc1 (stereo not drawn) | < 4.00 | 4.33 | < 4.00 | 4.19 | – | – | – | – | – | – | – | – | – | – | – | – | – | – | –
COc1cccc2c1C(=O)c1c(O)c3c(c(O)c1C2=O)C[C@@](O)(C(=O)CO)C[C@@H]3O[C@H]1C[C@H](N)[C@H](O)[C@H](C)O1 [DOXORUBICIN] | – | – | – | 5.52 | – | – | – | – | – | – | – | – | – | – | – | – | – | – | –

Further lines, with some results ahead:

pIC50 (HepG2 [2]) | pIC50 (MCF7 [3]) | pIC50 (A549 [4]) | Structure (SMILES) | pIC50 [1] | viability at 24 h, 10 µM [5] | viability at 24 h, 200 µM [6] | viability at 24 h, 100 µM [7] | Activity (MCF7 [8]) | Activity (MCF7 [9]) | viability at 24 h, 300 µM [10] | pIC50 (HEK293) | Activity (HepG2 [11]) | Activity (HepG2 [12]) | viability at 10 µM [13] | Activity (A549 [14]) | Activity (A549 [15]) | Activity (Caco-2 [16]) | fold change (FC) (MCF7 [17]) | Activity (Caco-2 [18])
5.00 | 5.43 | < 4.00 | Fc1ccc(C2CC(c3ccc(Cl)cc3)=NN2c2ccc(-c3ccccc3)nn2)cc1 (stereo not drawn) | < 4.00 | 85.9% | 75.8% | 82.3% | 1.98% | 32.1% | 68.8% | < 3.52 | – | – | – | – | – | – | – | –
5.00 | 4.62 | < 4.00 | c1ccc(C2=NN(c3ccc(-c4ccccc4)nn3)C(c3ccccc3)C2)cc1 (stereo not drawn) | 4.39 | – | – | – | – | – | – | – | – | – | – | – | – | – | – | –
5.07 | 4.00 | 4.05 | Fc1ccc(C2CC(c3ccccc3)=NN2c2ccc(-c3ccccc3)nn2)cc1 (stereo not drawn) | 5.00 | 93.7% | 86.3% | 91.9% | – | – | 78.6% | < 3.52 | 30.5% | 8.84% | 50% | – | – | – | – | –
5.06 | 5.00 | 4.01 | Clc1ccc(C2=NN(c3ccc(-c4ccccc4)nn3)C(c3ccccc3)C2)cc1 (stereo not drawn) | 4.00 | 84% | 78.1% | 81.6% | – | – | 71.6% | < 3.52 | 22.7% | 23.45% | – | – | – | – | – | –
5.20 | 4.00 | 4.00 | Clc1ccc(C2CC(c3ccccc3)=NN2c2ccc(-c3ccccc3)nn2)cc1 (stereo not drawn) | 4.00 | 96.6% | 88.3% | 91.2% | – | – | 74% | < 3.52 | 44.4% | 4.4% | – | – | – | – | – | –
5.00 | 4.00 | 5.04 | FC(F)(F)c1ccc(C2CC(c3ccccc3)=NN2c2ccc(-c3ccccc3)nn2)cc1 (stereo not drawn) | 4.30 | 89.8% | 82.3% | 86.2% | – | – | 70.8% | < 3.52 | – | – | – | 11.11% | 46.6% | – | – | –
< 4.00 | 4.00 | 4.04 | COc1ccc(C2CC(c3ccccc3)=NN2c2ccc(-c3ccccc3)nn2)cc1 (stereo not drawn) | < 4.00 | – | – | – | – | – | – | – | – | – | – | – | – | – | – | –
< 4.00 | < 4.00 | 4.12 | COc1ccc(C2=NN(c3ccc(-c4ccccc4)nn3)C(c3ccccc3)C2)cc1 (stereo not drawn) | < 4.00 | – | – | – | – | – | – | – | – | – | – | – | – | – | – | –
5.04 | 4.70 | < 4.00 | COc1ccc(C2=NN(c3ccc(-c4ccccc4)nn3)C(c3ccc(F)cc3)C2)cc1 (stereo not drawn) | 4.74 | – | – | – | – | – | – | – | – | – | – | – | – | – | – | –
